Experimental findings from ChEMBL document CHEMBL1144667 (2008) are described below.

Activity calls are given as the source filed them. Residues, ends and D or L forms follow the SMILES beside them.

Experiment [1] concerns Mus musculus. Nature of the experiment: Antinociceptive effect in Swiss albino mouse assessed as reduction in jump latency at 1350 pmol, icv after 20 mins by hot plate test. To be noted: in the assay text read “300 ng” for “1350 pmol”. It counts as functional, organism-based. A digest of the protocol: (§1)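 Hot plate at 55 ± 0.5 °C, male Swiss albino CD1 mice confined by plastic cylinder, tested 20 min after icv injection (10 µL/mouse; Haley–McCormick method); paw licking and jump latencies recorded, 240 s cutoff, each mouse tested once. Levocabastine 1350 pmol icv alone or co-given with 300 ng agonist. 6–9 mice/group, mean ± SEM vs saline.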

In experiment [2] the test system is Mus musculus. Briefly: Decrease in body temperature in icv dosed Swiss albino mouse after 4 hrs. The format is functional. A digest of the protocol: (§2)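 icv doses 30 ng–3 µg (10 µL/mouse) in male Swiss albino CD1 mice; body temperature followed over 240 min. Mean body temperature over 4 h = AUC of time–response curve per mouse ÷ 240 min; ED35 = dose giving 35 °C mean over 4 h. 8 mice/group, mean ± SEM vs saline.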

Experiment [3] concerns Mus musculus. Nature of the experiment: Antinociceptive effect in icv dosed Swiss albino mouse assessed as reduction in acetic acid-induced writhing responses at 1 mg/kg, sc to 10 mg/kg, sc. It counts as functional, organism-based. The conditions noted are these: in the assay text read “Swiss albino mouse” for “icv dosed Swiss albino mouse”. A digest of the protocol:
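Writhing in male Swiss albino CD1 mice: s.c. dosing 1–10 mg/kg (10 mL/kg) 15 min before i.p. 0.5% acetic acid; stretches counted over 5 min starting 5 min after acid. 6–8 mice/group, mean ± SEM vs saline.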
For orientation: In writhing tests, fewer writhes than in controls are read as antinociception.

Experiment [4] concerns Mus musculus. Briefly: Decrease in body temperature in Swiss albino mouse at 3 mg/kg, iv. It counts as functional, organism-based. Also noted: dose 3 mg/kg. The conditions noted are these: TDE = time-dependent effect. A digest of the protocol: (§3)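 Body temperature tracked over time after i.v. injection (10 mL/kg) in male Swiss albino CD1 mice (20–22 g); 6–8 mice/group, mean ± SEM vs saline; two-way repeated-measures ANOVA.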

Experiment [5] relates to Mus musculus. Nature of the experiment: Decrease in body temperature in Swiss albino mouse at 1 mg/kg, sc. It counts as functional, organism-based. Also noted: dose 1 mg/kg. To be noted: TDE = time-dependent effect. A digest of the protocol: (§4)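 Male Swiss albino CD1 mice injected s.c. (10 mL/kg); body temperature followed over time to beyond 3 h; 8–10 mice/group, mean ± SEM vs saline; two-way repeated-measures ANOVA.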

Experiment [6] has as its system Mus musculus. Nature of the experiment: Decrease in body temperature in sc dosed Swiss albino mouse. It counts as functional, organism-based. A digest of the protocol: as §4
The test system of experiment [7] is Mus musculus. Nature of the experiment: Decrease in body temperature in Swiss albino mouse at 3 ug, icv after 4 hrs relative to control. It counts as functional, organism-based. A digest of the protocol: as §2
The subject of experiment [8] is Mus musculus. Briefly: Antinociceptive effect in Swiss albino mouse assessed as reduction in paw licking latency between 300 ng to 3 ug, icv by hot plate test. It counts as functional, organism-based. A digest of the protocol: as §1
In experiment [9] the test system is Mus musculus. Briefly: Decrease in body temperature in Swiss albino mouse at 1 mg/kg, iv. It counts as functional, organism-based. Further details: dose 1 mg/kg. To be noted: TDE = time-dependent effect. A digest of the protocol:
as §3

The subject of experiment [10] is Mus musculus. Briefly: Decrease in body temperature in Swiss albino mouse at 3 ug, icv after 90 mins. The format is functional, organism-based. A digest of the protocol:
as §2

Experiment [11] relates to Mus musculus. Briefly: Antinociceptive effect in Swiss albino mouse assessed as reduction in acetic acid-induced writhing responses at 30 mg/kg, po.
Experiment [12] has as its system Mus musculus. Nature of the experiment: Antinociceptive effect in Swiss albino mouse assessed as reduction in jump latency between 300 ng to 3 ug, icv by hot plate test. The format is functional, organism-based. A digest of the protocol: as §1
Background: Thermal pain tests record how soon the animal reacts.

In experiment [13] the test system is Mus musculus. Briefly: Analgesic activity in iv dosed Swiss Albino mouse assessed as inhibition of acetic acid-induced writhing responses. It counts as functional, organism-based. A digest of the protocol: (§5)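 Male Swiss albino CD1 mice (20–22 g); i.v. dosing 10 mL/kg, 15 min before i.p. 0.5% acetic acid; mice placed singly in large beakers, stretches counted over 5 min starting 5 min after acid. Dose–response plus time course at 0.3 mg/kg; 8–18 mice/group, mean ± SEM vs saline.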

Experiment [14] deals with Mus musculus. Briefly: Analgesic activity in Swiss Albino mouse assessed as inhibition of acetic acid-induced writhing responses at 0.3 mg/kg, iv. Also noted: dose 0.3 mg/kg. It counts as functional, organism-based. A digest of the protocol:
as §5

The subject of experiment [15] is Mus musculus. Nature of the experiment: Decrease in body temperature in Swiss albino mouse at 10 mg/kg, sc. To be noted: TDE = time-dependent effect. Also noted: dose 10 mg/kg. The format is functional, organism-based. A digest of the protocol:
as §4

For experiment [16], the system named is Mus musculus. Briefly: Decrease in body temperature in Swiss albino mouse at 100 ng, icv after 30 mins. The format is functional, organism-based. A digest of the protocol: as §2
Experiment [17] relates to Mus musculus. Nature of the experiment: Decrease in body temperature in iv dosed Swiss albino mouse. It counts as functional, organism-based. A digest of the protocol:
as §3

The test system of experiment [18] is Mus musculus. Briefly: Antinociceptive effect in Swiss albino mouse assessed as reduction in jump latency at 300 ng, icv after 20 mins by hot plate test. It counts as functional, organism-based. A digest of the protocol: as §1
For experiment [19], the target named is Neurotensin receptor type 1 (Rattus norvegicus) (UniProt P20789). Nature of the experiment: Binding affinity at rat NTS1 receptor.
Chain of Neurotensin receptor type 1 (Rattus norvegicus) (P20789 whole entry): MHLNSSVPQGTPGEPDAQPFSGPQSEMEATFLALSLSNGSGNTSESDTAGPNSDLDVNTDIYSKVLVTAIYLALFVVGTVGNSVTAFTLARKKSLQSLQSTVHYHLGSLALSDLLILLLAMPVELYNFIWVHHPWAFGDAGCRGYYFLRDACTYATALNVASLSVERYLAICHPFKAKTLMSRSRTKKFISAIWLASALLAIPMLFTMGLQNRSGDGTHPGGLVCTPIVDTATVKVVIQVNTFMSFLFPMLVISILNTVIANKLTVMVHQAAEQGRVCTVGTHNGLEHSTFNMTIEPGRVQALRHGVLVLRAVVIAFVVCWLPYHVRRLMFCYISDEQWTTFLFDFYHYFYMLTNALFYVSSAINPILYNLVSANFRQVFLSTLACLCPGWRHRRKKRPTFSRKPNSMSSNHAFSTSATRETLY

Consider `CC[C@H](C)[C@@H]1NC(=O)[C@H](Cc2ccc(O)cc2)NC(=O)[C@@H]2CCCN2C(=O)[C@H](CCCCN)NC(=O)[C@H](CCCCN)NC(=O)[C@H](CC(C)C)NC(=O)[C@H]([C@@H](C)CC)NC(=O)[C@H](Cc2ccc(O)cc2)NC(=O)[C@@H]2CCCN2C(=O)[C@H](CCCCN)NC(=O)[C@H](CCCCN)NC(=O)[C@H](CC(C)C)NC1=O` (cyclo(ILKKPYILKKPY)), for which the outcome in the experiment with Mus musculus [1], in the experiment on Mus musculus [7], with Mus musculus [10], in the experiment on Mus musculus [11], in the experiment with Mus musculus [14] and in the experiment on Mus musculus [16] was Active. Further, in the experiment with Mus musculus [18], the outcome was Active. Besides, the ED35 with Mus musculus [2] stood at 300 ng. Further, the Activity entry with Mus musculus [3] is “Dose-dependent effect”; with Mus musculus [4] it was “tde”; in the experiment with Mus musculus [5], “tde”; in the experiment with Mus musculus [6] it was “Dose-dependent effect”; with Mus musculus [8] it was “Dose-dependent effect”; in the experiment with Mus musculus [9] it was “tde”. In addition, the Activity entry with Mus musculus [12] is “Dose-dependent effect”; in the experiment with Mus musculus [13], “Dose-dependent effect”; with Mus musculus [15], “tde”; with Mus musculus [17], “Dose-dependent effect”.

In [19], `CCC(C)[C@H](NC(=O)[C@H](Cc1ccc(O)cc1)NC(=O)[C@@H]1CCCN1C(=O)[C@H](CCCNC(=N)N)NC(=O)[C@@H](N)CCCNC(=N)N)C(=O)N[C@@H](CC(C)C)C(=O)O` (single isomer, unassigned) showed an Activity of 0.16 nmol.
